# Measured values from different studies.
# Read-out: cell growth or viability
SMILES,cell line,test,setting,endpoint,result
N.N.[Cl][Pt][Cl],A-431,SRB,,EC50,1800 nM
CC[C@@]1(O)C(=O)OCc2c1cc1n(c2=O)Cc2cc3cc4c(cc3nc2-1)OCO4,HepG2,MTT,72 h,IC50,22 nM
N.N.[Cl][Pt][Cl],A-431,MTT,"24 h, dark",IC50,40100 nM
CC[C@@]1(OC(=O)[C@@H](N)C(C)C)C(=O)OCc2c1cc1n(c2=O)Cc2cc3cc4c(cc3nc2-1)OCO4,HepG2,MTT,,IC50,87 nM
C=CC(=O)Nc1cc(Nc2nccc(-c3cn(C)c4ccccc34)n2)c(OC)cc1N(C)CCN(C)C,NCI-H292,ATP luminescence,72 h,GI50,3750 nM
CC[C@H](C)[C@H](N)C(=O)O[C@]1(CC)C(=O)OCc2c1cc1n(c2=O)Cc2cc3cc4c(cc3nc2-1)OCO4,HepG2,MTT,,IC50,98 nM
O=C1[O][Pt]2([NH][C@@H]3CCCC[C@H]3[NH]2)[O]C1=O,PNT2,MTT,96 h,IC50,1300 nM
O=c1ccc2ccc3occc3c2o1,HepG2,WST-1,48 h,IC50,13800 nM
N.N.[Cl][Pt][Cl],HepG2,MTT,20 µM,inhibition,88.5%
CCOC(=O)C1=C(N)N(c2ccc(C(=O)OCC)cc2)C(O)=C(C#N)C12C(=O)Nc1ccccc12 (stereo not shown),HepG2,MTT,"12.5 µM, 24 h",viability,33.9%
CC1=C(O)C(=O)C=C2C1=CC=C1[C@@]2(C)CC[C@@]2(C)[C@@H]3C[C@](C)(C(=O)O)CC[C@]3(C)CC[C@]12C,Huh-7,MTT,20 µM,inhibition,77.3%
CC[C@@]1(OC(=O)C(C)c2ccc(CC(C)C)cc2)C(=O)OCc2c1cc1n(c2=O)Cc2cc3cc4c(cc3nc2-1)OCO4 (stereo partly shown),HepG2,MTT,,IC50,> 5000 nM
[N-]=[N+]=[N-],A-431,MTT,3 h,IC50,> 100000 nM
